Assay outcomes deposited in PubChem by several laboratories.
A selection: hits, their analogues and other compounds. The true share with any hit is near 2%.
DAGLB inh: DAGLB lipase inhibitors, primary screen, biochemical, fluorescence, HTS. Diacylglycerol lipase-beta (Homo sapiens), Q8NCG7. HEK293T DAGLB membrane lysate, EnzChek fluorogenic substrate. inhibition, % at 5.17 µM. 0.059% of 340,000 active; in the data active means inhibition above about 34%;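 further: 0% = enzyme with vehicle and 100% = wells lacking enzyme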
MT1-MMP act inh: blockers of MT1-MMP proenzyme processing, primary screen, HT1080 RFP-PRO-GFP cells, GFP/RFP fluorescence. Matrix metalloproteinase-14 (Homo sapiens), P50281. GFP/RFP ratio fluorescence, overnight; percent of plate control window, DMSO zero. GFP/RFP ratio change, % at 20 µM. 0.061% of 360,000 active. AID 651647, 2012;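 active means GFP/RFP ratio change of at least 30% with cell ATP level not reduced by more than half and red fluorescence within 50% of control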
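Assay system – RFP-PRO-GFP reporter HT1080 cells · Compound dosing – single dose of 20 µM compound, 1% DMSO final · Incubation – overnight compound exposure at 37 °C · Measure – GFP/RFP fluorescence ratio · Benchmarks – DMSO wells and RFP-L50D-GFP cells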
ABCB6 inh 2: ABCB6 transporter inhibitors, primary screen, K562-ABCB6 cells, flow cytometry, MLPCN library | K562-ABCB6 porphyrin accumulation, 1 h; active compounds read low | 0.19% of 360,000 active | fluorescence ratio to DMSO, % at 10 µM;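 active means fluorescence ratio to DMSO below 75%, the collection mean minus 3 SD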;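 further: signal is porphyrin accumulated inside mitochondria; 100% equals median channel fluorescence of DMSO control wells; lower ratio means ABCB6 inhibition with less porphyrin fluorescence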
Target sequence (Q9NP58 whole entry, looked up): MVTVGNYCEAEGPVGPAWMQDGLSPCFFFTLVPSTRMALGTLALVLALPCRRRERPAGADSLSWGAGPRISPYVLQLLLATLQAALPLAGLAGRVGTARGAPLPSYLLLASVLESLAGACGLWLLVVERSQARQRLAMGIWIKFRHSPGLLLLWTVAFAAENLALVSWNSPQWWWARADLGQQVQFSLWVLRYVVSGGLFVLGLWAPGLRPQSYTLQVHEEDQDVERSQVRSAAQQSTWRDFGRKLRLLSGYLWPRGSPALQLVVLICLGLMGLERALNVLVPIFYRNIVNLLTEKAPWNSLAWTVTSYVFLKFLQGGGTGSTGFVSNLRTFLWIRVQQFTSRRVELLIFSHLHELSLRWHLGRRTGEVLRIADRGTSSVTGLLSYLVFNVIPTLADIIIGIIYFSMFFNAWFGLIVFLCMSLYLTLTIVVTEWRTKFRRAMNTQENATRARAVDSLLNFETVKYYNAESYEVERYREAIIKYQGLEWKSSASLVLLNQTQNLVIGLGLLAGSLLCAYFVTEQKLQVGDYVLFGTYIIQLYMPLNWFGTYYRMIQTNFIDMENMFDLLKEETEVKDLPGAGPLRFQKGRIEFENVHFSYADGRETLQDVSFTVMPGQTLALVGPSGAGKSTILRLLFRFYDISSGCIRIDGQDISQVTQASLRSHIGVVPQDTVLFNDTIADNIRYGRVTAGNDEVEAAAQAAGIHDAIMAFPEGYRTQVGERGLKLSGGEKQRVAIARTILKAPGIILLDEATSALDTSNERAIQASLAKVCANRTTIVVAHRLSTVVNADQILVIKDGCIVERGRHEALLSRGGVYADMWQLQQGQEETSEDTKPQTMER
VLA-4 inh: inhibition in human VLA-4 binding assay, primary screen, VLA-4 allosteric modulator project, MLPCN library, flow cytometry, VLA-4 expressing cells | Integrin alpha-4 (Homo sapiens), P13612 | ligand binding flow cytometry | inhibition, % (about 7 µM as worked out from the volumes in the protocol) | 0.2% of 330,000 active | AID 2557, 2010; in the data active means inhibition above about 50%
FGF22 binding: binders of human FGF22 protein, primary screen, FGF22 synaptogenesis inhibitor project, biophysical, thermal shift, single point | activity (Tm shift, normalised), % at 9.99 µM | AID 651658, 2012 | 1.5% of 340,000 active | Fibroblast growth factor 22 (Homo sapiens), Q9HCT0 | recombinant FGF22 thermal shift, SYPRO orange fluorescence; percent of sucrose octasulfate shift, DMSO zero;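 active means mean Tm shift, scaled 0 neutral to 100 positive control, at about 1.3% or above, every replicate too, limit read from the data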
Granule exo inh: LAMP-1 surface exposure blockers, TALL-104 cells – cell-based, flow cytometry, MLPCN library, primary screen | TALL-104 LAMP-1 surface exposure; cells stimulated with thapsigargin and PMA | inhibition, % at 10 µM | 0.66% of 360,000 active;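 active means inhibition above about 55%, limit read from the data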
ABCB6 blocker 1: ABCB6 transporter inhibitors, confirmation, K562-ABCB6 cells, flow cytometry, cherry pick 1 | ratio response (% of DMSO), % at 10 µM | K562-ABCB6 porphyrin accumulation, 1 h; active compounds read low | 700 tested, under 10 active | shares compounds with ABCB6 inh 2 | AID 602430, 2012;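 active means repeat-averaged ratio response below 75% of DMSO, the collection mean minus 3 SD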;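 further: median porphyrin fluorescence at 575 nm with 488 nm excitation from mitochondria; lower ratio means less porphyrin signal so ABCB6 inhibition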
Numbers without * were called inactive.

For Cc1nc2nc(SCC(=O)O)nn2c(C)c1Cc1c(F)cccc1Cl the results were DAGLB inh -2, MT1-MMP act inh 7, ABCB6 inh 2 101, VLA-4 inh 4, FGF22 binding 0 and Granule exo inh 2.
CCCNC(=O)Cn1cnc2sc(C(=O)Nc3cc(OC)c(OC)c(OC)c3)c(C)c2c1=O was read as DAGLB inh -1, MT1-MMP act inh 6, ABCB6 inh 2 101, VLA-4 inh 4, FGF22 binding 0, Granule exo inh -2 and ABCB6 blocker 1 97.
Cc1cc(C)cc(CC(=O)N2CCC2(C)C(=O)NS(=O)(=O)c2ccc(C#N)cc2)c1 (stereo not given) was read as MT1-MMP act inh -1, ABCB6 inh 2 93, FGF22 binding 0, Granule exo inh 6 and ABCB6 blocker 1 103.
Cc1cccc(Nc2ccccc2C(=O)OCC(=O)NCc2ccco2)c1C was read as DAGLB inh -2, MT1-MMP act inh 0, ABCB6 inh 2 95, VLA-4 inh -1 and Granule exo inh -10.
For O=C(NCC[C@@H]1CC[C@H](NC(=O)C2CCCCC2)[C@@H](CO)O1)c1cc(Cl)cc(Cl)c1 the results were FGF22 binding 0.
`CCOC(=O)C1CCCN(C(=O)c2cn(C)c3ccc(S(=O)(=O)N4CCCC4)cc3c2=O)C1` (stereo not given) gave DAGLB inh -1, MT1-MMP act inh 2, ABCB6 inh 2 57*, VLA-4 inh 0, Granule exo inh 0 and ABCB6 blocker 1 102.
Cc1c(C#N)c(NC(=O)C(C)C)n(Cc2ccccc2)c1C was read as DAGLB inh 0, MT1-MMP act inh -2, ABCB6 inh 2 74*, VLA-4 inh -3, FGF22 binding 0, Granule exo inh -7 and ABCB6 blocker 1 103.
COc1ccc(NC(=O)CSc2nnc(-c3ccccn3)n2N)c(OC)c1 was read as DAGLB inh -1, MT1-MMP act inh -6, ABCB6 inh 2 73*, VLA-4 inh -10, Granule exo inh 3 and ABCB6 blocker 1 102.
`CO[C@@H]1CN(C)C(=O)c2cc(NC(=O)CC(F)(F)F)ccc2OC[C@@H](C)N(C(=O)C2CCOCC2)C[C@@H]1C` gave FGF22 binding 0.
For COc1cc2c(C(=O)NCCN(C)C)cn(CC(C)C)c(=O)c2cc1OC the results were DAGLB inh -2, MT1-MMP act inh -12, ABCB6 inh 2 69*, VLA-4 inh 0, FGF22 binding 0, Granule exo inh -2 and ABCB6 blocker 1 101.
Screening CC(=O)Nc1c(C)ccc(CNC(=O)COc2cc(C)ccc2C)c1C returned DAGLB inh 0, MT1-MMP act inh -11, ABCB6 inh 2 72*, VLA-4 inh 1, Granule exo inh -3 and ABCB6 blocker 1 101.
For CC(=O)c1ccc(S(=O)(=O)NCc2cccnc2)cc1 the results were DAGLB inh -1, MT1-MMP act inh 3, ABCB6 inh 2 73*, VLA-4 inh 6, FGF22 binding 0, Granule exo inh -2 and ABCB6 blocker 1 98.
Screening Cc1ccccc1Cc1c(C)nc2c(C(=O)NCc3ccco3)cnn2c1C returned DAGLB inh -1, MT1-MMP act inh -2, ABCB6 inh 2 70*, VLA-4 inh -2, FGF22 binding 0, Granule exo inh 13 and ABCB6 blocker 1 99.
Screening C[C@H]1CN([C@@H](C)CO)C(=O)c2cc(-c3cccc(C(=O)N(C)C)c3)cnc2O[C@@H]1CN(C)S(=O)(=O)c1ccccc1 returned FGF22 binding 0.
COc1ccccc1Oc1nc2c(c(=O)n(Cc3ccccc3F)c(=O)n2C)n1C was read as DAGLB inh -1, MT1-MMP act inh 2, ABCB6 inh 2 74*, VLA-4 inh 2, Granule exo inh -1 and ABCB6 blocker 1 98.
`COc1ccc(CNC(=O)CSc2nnc(C)s2)cc1` gave DAGLB inh -1, MT1-MMP act inh -2, ABCB6 inh 2 74*, VLA-4 inh 2, Granule exo inh 1 and ABCB6 blocker 1 97.
`CCOC(=O)c1c(NC(=O)CCN2C(=O)c3ccccc3C2=O)sc(C(=O)OC(C)C)c1C` gave DAGLB inh -2, MT1-MMP act inh -7, ABCB6 inh 2 70*, VLA-4 inh 8, Granule exo inh 0 and ABCB6 blocker 1 99.
Screening CCCN1C(=O)C(=O)c2cc(C)ccc21 returned DAGLB inh 0, MT1-MMP act inh 2, ABCB6 inh 2 103, VLA-4 inh 17, FGF22 binding 0 and Granule exo inh 15.
C[C@@H]1CCCCO[C@H](CN(C)Cc2ccncc2)[C@H](C)CN([C@@H](C)CO)C(=O)c2cc(NS(=O)(=O)c3ccccc3)ccc2O1 was read as FGF22 binding 1.
Cc1nc2c(C(=O)N3CCCC3)cnn2c(C)c1Cc1c(F)cccc1Cl was read as DAGLB inh -4, MT1-MMP act inh 1, ABCB6 inh 2 95, VLA-4 inh -7, Granule exo inh 0 and ABCB6 blocker 1 97.
For CCCNC(=O)N(C)C[C@H]1Oc2cc(-c3ccccc3F)ccc2S(=O)(=O)N([C@H](C)CO)C[C@@H]1C the results were FGF22 binding 0.
C[C@@H]1CN([C@@H](C)CO)C(=O)c2cc(NC(=O)Nc3ccccc3)ccc2O[C@@H](C)CCCCO[C@H]1CN(C)C was read as FGF22 binding 0.
Screening O=C(NCCc1c[nH]c2ccccc12)c1cc2sccc2n1Cc1ccccc1 returned DAGLB inh 0, MT1-MMP act inh -6, ABCB6 inh 2 92, VLA-4 inh 16 and Granule exo inh 3.
OCC1(Cc2ccccc2Cl)CCN(C/C=C/c2ccccc2)CC1 was read as DAGLB inh 0, MT1-MMP act inh 0, ABCB6 inh 2 95, VLA-4 inh 2, FGF22 binding 0 and Granule exo inh -3.
COc1ccc(S(=O)(=O)Nc2ccc3c(c2)C(=O)N([C@H](C)CO)C[C@@H](C)[C@H](CN(C)C(=O)Cc2ccccc2)OCCCC[C@@H](C)O3)cc1 was read as FGF22 binding 1.
